Results as given in ChEMBL document CHEMBL4330137, “Synthesis and antimicrobial activities of N6-hydroxyagelasine analogs and revision of the structure of ageloximes” (Bioorg Med Chem, 2019).
Converted amounts (≈) assume the structure as drawn. The source made the active and inactive calls. No cut-off for these calls is given here.

Legend:
[1] = test system: Mycobacterium tuberculosis; test: Antitubercular activity against Mycobacterium tuberculosis H37Rv by LORA; assay type: functional
[2] = test system: Mycobacterium tuberculosis; test: Antitubercular activity against Mycobacterium tuberculosis H37Rv by MABA; assay type: functional
[3] = test system: Trypanosoma brucei; test: Antitrypanosomal activity against suramin-sensitive Trypanosoma brucei Squib 427 assessed as parasite growth inhibition after 72 hrs by resazurin assay; assay type: functional, organism-based; conditions: Squib 427, 72 h
Outline: (§1)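 Bloodstream parasites in HMI-9 with 10% inactivated FCS; 1.5 × 10³ (T. brucei) or 4 × 10³ (T. rhodesiense) per well, compound 64–0.25 µM, 37 °C, 5% CO2, 3 days. Resazurin (50 µg/mL) added; fluorescence read after 24 h (T. brucei) or 6 h (T. rhodesiense), ex 550/em 590 nm. IC50 from % growth inhibition.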

[4] = test system: Trypanosoma brucei rhodesiense; test: Antitrypanosomal activity against Trypanosoma brucei rhodesiense STIB 900 assessed as parasite growth inhibition after 72 hrs by resazurin assay; assay type: functional, organism-based; conditions: STIB 900, 72 h; outline: as §1
[5] = test system: Escherichia coli; test: Antibacterial activity against Escherichia coli ATCC 8739 after 17 hrs by resazurin dye based fluorimetric assay; assay type: functional, organism-based; conditions: ATCC 8739, ATCC 8739, 17 h
Outline: (§2)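 Bacteria grown in Mueller Hinton broth; 5 × 10³ CFU/mL inoculum with compound at 64, 16, 4, 1 and 0.25 µM (DMSO final <1%), 37 °C for 17 h. Resazurin added, fluorescence read after 0.5 h (ex 550/em 590 nm). Growth normalised to untreated (100%) and medium-only (0%) wells; IC50 calculated.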

[6] = test system: Staphylococcus aureus; test: Antibacterial activity against Staphylococcus aureus ATCC 6538 after 17 hrs by resazurin dye based fluorimetric assay; assay type: functional, organism-based; conditions: ATCC 6538, 17 h; outline: as §2
[7] = test system: Candida albicans; test: Antifungal activity against azole-resistant Candida albicans after 24 hrs by resazurin dye based fluorimetric assay; assay type: functional, organism-based
Outline: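 Inoculum 5 × 10³ CFU/mL in RPMI-1640 with Mops buffer and glucose. Tested at 64, 16, 4, 1 and 0.25 µM from DMSO stocks, final DMSO <1%. Incubated 24 h at 37 °C, then resazurin added and fluorescence read after 0.5 h (ex 550/em 590 nm). Growth normalized to untreated (100%) and medium-only (0%) wells; IC50 calculated. Flucytosine positive control.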

[8] = Cytotoxicity against human MRC5 SV2 cells after 3 days by resazurin dye based fluorescence assay; assay type: cell-based; conditions: MRC-5 SV2, 72 h
Outline: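 MRC-5SV2 fibroblasts in MEM with L-glutamine, NaHCO3, 5% inactivated FCS; 5 × 10³ inoculum with compound at 64–0.25 µM (4-fold steps, DMSO <1%), 37 °C, 5% CO2, 3 days. Resazurin added, fluorescence after 4 h (ex 550/em 590 nm). Viability relative to untreated and medium controls; IC50 calculated.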

[9] = test system: Trypanosoma cruzi; test: Antitrypanosomal activity against beta-galactosidase expressing nifurtimox-sensitive Trypanosoma cruzi Tulahuen CL2 infected in human MRC5 SV2 cells assessed as reduction in parasite burden after 168 hrs by CPRG and Nonidet based spectrophotometric analysis; assay type: functional, organism-based; conditions: Tulahuen CL2, MRC-5 SV2, 168 h
Outline: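 MRC-5 cells (4·10³/well) plus 4·10⁴ parasites per well with compound at 64–0.25 µM, 37 °C, 5% CO2 for 7 days. CPRG/Nonidet in PBS added; absorbance at 540 nm after 4 h. Percent burden reduction versus untreated-infected and uninfected controls; IC50 calculated.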

[10] = test system: Staphylococcus epidermidis; test: Antibiofilm activity against Staphylococcus epidermidis ATCC 35984 up to 1000 uM by safranin staining based assay; assay type: functional, organism-based
[11] = test system: Escherichia coli; test: Antibiofilm activity against Escherichia coli clinical isolates at 1 mM by safranin staining based assay relative to control; assay type: functional
[12] = test system: Pseudomonas aeruginosa; test: Antibiofilm activity against Pseudomonas aeruginosa CUCG 56489 up to 1000 uM by safranin staining based assay; assay type: functional, organism-based
[13] = test system: Leishmania infantum; test: Antileishmanial activity against amastigote stage of Leishmania infantum MHOM/MA(BE)/67 infected in mouse primary peritoneal macrophages assessed as decrease in parasite burden after 5 days by Giemsa staining-based microscopic method; assay type: functional, organism-based; conditions: MHOM/MA(BE)/67, 120 h
Outline: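 Amastigotes purified from infected hamster spleen; starch-stimulated mouse peritoneal macrophages (3·10⁴/well) infected with 4.5·10⁵ parasites in supplemented RPMI-1640. Compound (64–0.25 µM) added 2 h post-infection; 5 days, 37 °C, 5% CO2. Amastigotes per macrophage counted microscopically after 10% Giemsa staining; % burden reduction versus controls, IC50 calculated.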

[14] = test system: Escherichia coli; test: Antibiofilm activity against Escherichia coli clinical isolates at 500 uM by safranin staining based assay relative to control; assay type: functional
[15] = test system: Escherichia coli; test: Growth inhibition of Escherichia coli clinical isolates at 500 uM; assay type: functional; conditions: read-out: GI
[16] = test system: Staphylococcus epidermidis; test: Antibiofilm activity against Staphylococcus epidermidis ATCC 35984 at 125 uM by safranin staining based assay relative to control; assay type: functional
[17] = test system: Staphylococcus epidermidis; test: Growth inhibition of Staphylococcus epidermidis ATCC 35984; assay type: functional, organism-based
[18] = test system: Pseudomonas aeruginosa; test: Antibiofilm activity against Pseudomonas aeruginosa CUCG 56489 at 250 uM by safranin staining based assay relative to control; assay type: functional

| Structure (SMILES) | MIC [1] [µg/mL] | MIC [2] [µg/mL] | IC50 [3] [nM] | IC50 [4] [nM] | IC50 [5] [nM] | IC50 [6] [nM] | IC50 [7] [nM] | IC50 [8] [nM] | IC50 [9] [nM] | IC50 [13] [nM] | further results |
| --- | --- | --- | --- | --- | --- | --- | --- | --- | --- | --- | --- |
| NNC(=O)c1ccncc1 [ISONIAZID] | > 128 | 0.48 (≈ 3.5 µM) | – | – | – | – | – | – | – | – | – |
| Cc1ccc(C(=O)Nc2ccc(S(=O)(=O)O)c3cc(S(=O)(=O)O)cc(S(=O)(=O)O)c23)cc1NC(=O)c1cccc(NC(=O)Nc2cccc(C(=O)Nc3cc(C(=O)Nc4ccc(S(=O)(=O)O)c5cc(S(=O)(=O)O)cc(S(=O)(=O)O)c45)ccc3C)c2)c1 [SURAMIN] | – | – | 20 | 30 | – | – | – | – | – | – | – |
| C[C@H]1c2cccc(O)c2C(=O)C2=C(O)[C@]3(O)C(=O)C(C(N)=O)=C(O)[C@@H](N(C)C)[C@@H]3[C@@H](O)[C@@H]21 [DOXYCYCLINE] | – | – | – | – | 580 | 30 | – | – | – | – | – |
| Nc1nc(=O)[nH]cc1F [FLUCYTOSINE] | – | – | – | – | – | – | 410 | – | – | – | – |
| CC/C(=C(\c1ccccc1)c1ccc(OCCN(C)C)cc1)c1ccccc1 [TAMOXIFEN] | – | – | – | – | – | – | – | 11200 | – | – | – |
| O=C(Cn1ccnc1[N+](=O)[O-])NCc1ccccc1 [BENZNIDAZOLE] | – | – | – | – | – | – | – | – | 2690 | – | – |
| CC(C)=CCC/C(C)=C/C[n+]1cn(C)c2nc[nH]/c(=N\O)c21.[Br-] | > 50 | > 50 | 28000 | 8060 | > 64000 | > 64000 | > 64000 | > 64000 | 11500 | 20300 | Activity [10]: inactive; Activity [11]: 50%; Activity [12]: inactive |
| CCCCCCCCCCCCCCCCOP(=O)([O-])OCC[N+](C)(C)C [MILTEFOSINE] | – | – | – | – | – | – | – | – | – | 11800 | – |
| CC(C)=CCC/C(C)=C/CC/C(C)=C/CC/C(C)=C/C[n+]1cn(C)c2nc[nH]/c(=N\O)c21.[Br-] | 15.3 | 11.3 | 2010 | 500 | > 64000 | 1890 | 2000 | 1900 | 540 | 2160 | Activity [14]: 70%; inhibition of growth at 500 µM [15]: 20%; Activity [16]: 90%; IC50 [17]: 125000 nM; Activity [18]: 40 - 50% |
